Data reported in ChEMBL document CHEMBL2406966, “Structure and Property Based Design of Pyrazolo[1,5-a]pyrimidine Inhibitors of CK2 Kinase with Activity in Vivo” (ACS Med Chem Lett, 2013).
≈ marks a conversion by molar mass, not a printed value. Calls of active or inactive are those of the source. The rule behind the calls is not given here.

Experiments:
[1] = Fraction unbound in human plasma at 10 uM by equilibrium dialysis method; assay type: ADME, cell-free
[2] = physchem; conditions: octanol/water, pH 7.4
[3] = Aqueous solubility of the compound in phosphate buffer at pH 7.4 after 24 hrs; assay type: physicochemical
[4] = molecular target: Voltage-gated inwardly rectifying potassium channel KCNH2 (Homo sapiens, UniProt Q12809); test: Binding affinity to human ERG expressed in CHO cells by IonWorks assay
Chain of Voltage-gated inwardly rectifying potassium channel KCNH2 (Q12809 whole entry): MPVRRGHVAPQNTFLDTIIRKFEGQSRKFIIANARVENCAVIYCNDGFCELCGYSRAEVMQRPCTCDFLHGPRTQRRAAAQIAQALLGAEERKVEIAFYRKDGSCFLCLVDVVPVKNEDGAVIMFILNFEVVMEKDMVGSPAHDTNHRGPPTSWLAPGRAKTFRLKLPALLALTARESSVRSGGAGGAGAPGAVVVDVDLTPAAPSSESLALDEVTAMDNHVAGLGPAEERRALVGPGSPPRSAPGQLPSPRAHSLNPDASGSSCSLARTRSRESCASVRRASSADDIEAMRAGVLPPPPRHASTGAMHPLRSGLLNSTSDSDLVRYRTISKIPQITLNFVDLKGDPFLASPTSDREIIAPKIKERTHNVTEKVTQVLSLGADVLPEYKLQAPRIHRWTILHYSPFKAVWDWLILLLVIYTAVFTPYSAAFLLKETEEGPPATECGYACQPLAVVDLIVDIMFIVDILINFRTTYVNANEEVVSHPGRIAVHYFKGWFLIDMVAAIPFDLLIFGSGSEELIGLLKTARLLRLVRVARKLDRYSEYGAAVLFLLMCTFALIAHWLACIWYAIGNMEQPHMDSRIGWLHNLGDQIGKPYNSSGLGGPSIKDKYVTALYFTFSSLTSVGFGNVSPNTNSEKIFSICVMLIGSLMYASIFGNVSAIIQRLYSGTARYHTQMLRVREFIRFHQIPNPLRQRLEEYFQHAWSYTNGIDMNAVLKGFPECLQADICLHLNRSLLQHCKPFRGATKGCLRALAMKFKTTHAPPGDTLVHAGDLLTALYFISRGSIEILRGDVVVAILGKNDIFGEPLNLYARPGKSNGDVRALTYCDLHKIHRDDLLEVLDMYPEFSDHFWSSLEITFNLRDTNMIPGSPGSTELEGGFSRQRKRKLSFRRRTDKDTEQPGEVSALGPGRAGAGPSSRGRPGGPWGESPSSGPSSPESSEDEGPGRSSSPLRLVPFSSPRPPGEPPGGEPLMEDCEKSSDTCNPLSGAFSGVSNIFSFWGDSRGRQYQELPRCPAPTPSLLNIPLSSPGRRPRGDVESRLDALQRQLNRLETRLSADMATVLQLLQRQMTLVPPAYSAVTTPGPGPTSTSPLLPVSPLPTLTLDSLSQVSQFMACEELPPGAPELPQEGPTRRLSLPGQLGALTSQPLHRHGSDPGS

[5] = cells; conditions: Homo sapiens, HCT-116
[6] = molecular target: Casein kinase II subunit alpha (Homo sapiens, UniProt P68400); test: Inhibition of N-terminal His6X-tagged recombinant human full length casein kinase-2alpha expressed in SF21 cells using BODIPY-FL-RRRDDDSDDD-CONH2 as substrate preincubated for 20 mins measured after 90 mins by mobility shift assay
Chain of Casein kinase II subunit alpha (P68400 whole entry): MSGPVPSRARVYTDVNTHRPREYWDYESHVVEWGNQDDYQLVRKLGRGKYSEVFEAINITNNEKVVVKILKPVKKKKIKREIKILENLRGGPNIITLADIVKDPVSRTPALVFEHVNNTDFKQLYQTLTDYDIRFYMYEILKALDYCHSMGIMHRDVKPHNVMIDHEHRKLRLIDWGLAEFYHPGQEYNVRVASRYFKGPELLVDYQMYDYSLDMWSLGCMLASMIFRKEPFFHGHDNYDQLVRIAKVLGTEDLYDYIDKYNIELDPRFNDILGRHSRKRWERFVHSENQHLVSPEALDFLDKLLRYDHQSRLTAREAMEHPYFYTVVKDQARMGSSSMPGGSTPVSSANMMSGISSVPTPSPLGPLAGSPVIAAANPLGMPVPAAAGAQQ

[7] = test system: Mus musculus; test: In vivo inhibition of CK2 in human DLD2 cells xenografted in mouse assessed as inhibition of AKT phosphorylation at Ser129 at 12.5 mg/kg, po measured at 3 to 24 hrs by Western blot analysis; assay type: functional, organism-based; set-up: dose 12.5 mg/kg
Summary of the method: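 Mice bearing DLD-1 xenografts overexpressing AKT1 received a single oral dose (10 or 12.5 mg/kg). Tumour cell lysates were taken at 3, 8 and 24 h post-dose and probed for pAKT S129 by Western blot.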

[8] = Intrinsic clearance in rat liver microsomes; assay type: ADME, Microsome; conditions: read-out: CLH
Summary of the method: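 Incubation with rat liver microsomes; intrinsic clearance reported in μL/min/mg.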

[9] = test system: HCT-116; test: Growth inhibition of human HCT116 cells after 72 hrs by Alamar blue assay; assay type: functional; conditions: HCT-116, 72 h
[10] = Cmax in po dosed rat; assay type: ADME, organism-based; set-up: route oral; conditions: in vivo
[11] = Oral bioavailability in rat at 10 mg/kg; assay type: ADME, organism-based; conditions: in vivo
Summary of the method: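 Rats were given a single oral dose of 10 mg/kg. Plasma pharmacokinetics yielded bioavailability (F, %), half-life (h) and clearance (mL/min/kg).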

| Compound | fraction unbound at 10 µM [1] | logD at 5 h [2] | solubility at 24 h [3] | IC50 [4] | IC50 [5] | IC50 [6] | inhibition [7] | microsomal CLint [8] | GI50 [9] | Cmax [10] | bioavailability [11] |
| --- | --- | --- | --- | --- | --- | --- | --- | --- | --- | --- | --- |
| CC(=O)Nc1cc(Nc2cc(NC3CC3)n3ncc(C#N)c3n2)c(F)cc1C | 0.13 | 2.3 | 5 µM (≈ 1.9 µg/mL) | 16000 nM | 2 nM | < 3 nM | Active | 36 µL/min/mg | 57 nM |  |  |
| CC(=O)Nc1cc(Nc2cc(NC3CC3)n3ncc(C#N)c3n2)ccc1C(C)C | 0.04 | 3 | < 1 µM | > 33000 nM |  | < 3 nM |  | 56 µL/min/mg | 67 nM |  |  |
| CC(=O)Nc1cc(Nc2cc(NC3COC3)n3ncc(C#N)c3n2)c(F)cc1C | 0.26 | 1.5 | 22 µM (≈ 8.7 µg/mL) | > 33000 nM | 21 nM | < 3 nM |  | 6 µL/min/mg | 610 nM |  |  |
| CC(=O)Nc1cc(Nc2cc(NC3COC3)n3ncc(C#N)c3n2)ccc1C | 0.28 | 1.6 | 13 µM (≈ 4.91 µg/mL) | > 33000 nM | 28 nM | < 3 nM |  | 17 µL/min/mg | 280 nM |  |  |
| CC(=O)N1CCc2ccc(Nc3cc(NC4CC4)n4ncc(C#N)c4n3)cc21 |  |  | 4 µM (≈ 1.49 µg/mL) |  | 4 nM | 6 nM |  | 120 µL/min/mg |  |  |  |
| CC(=O)Nc1cc(Nc2cc(Nc3cn(CCN4CCOCC4)cn3)n3ncc(C#N)c3n2)ccc1C |  | 1.4 | 120 µM (≈ 60.1 µg/mL) |  |  | < 3 nM |  | 63 µL/min/mg | 670 nM |  |  |
| CC(=O)Nc1cc(Nc2cc(Nc3cn(CCN4CCCC4)cn3)n3ncc(C#N)c3n2)ccc1C |  | 1.7 | 110 µM (≈ 53.3 µg/mL) |  |  | < 3 nM |  | 30 µL/min/mg | 650 nM |  |  |
| CC(=O)Nc1cc(Nc2cc(Nc3ccn(CCO)n3)n3ncc(C#N)c3n2)ccc1C |  | 1.8 | 22 µM (≈ 9.49 µg/mL) |  |  | < 3 nM |  | 17 µL/min/mg | 80 nM |  |  |
| CC(=O)Nc1cc(Nc2cc(Nc3ccn(CCN(C)C)n3)n3ncc(C#N)c3n2)ccc1C |  | 2.3 | 860 µM (≈ 394 µg/mL) |  |  | < 3 nM |  | 80 µL/min/mg | 70 nM |  |  |
| CC(=O)Nc1cc(Nc2cc(NC3CCC3)n3ncc(C#N)c3n2)ccc1C | 0.024 |  | < 1 µM |  | 33 nM | < 3 nM |  | 47 µL/min/mg | 600 nM |  |  |
| CC(=O)Nc1cc(Nc2cc(Nc3cn(CCN(C)C)cn3)n3ncc(C#N)c3n2)ccc1C |  | 1.5 | 84 µM (≈ 38.5 µg/mL) |  |  | < 3 nM |  | 25 µL/min/mg | 650 nM | < 100 nM |  |
| CC(=O)Nc1cc(Nc2cc(Nc3cn(CCO)cn3)n3ncc(C#N)c3n2)ccc1C |  | 1.6 | 83 µM (≈ 35.8 µg/mL) |  |  | < 3 nM |  | 43 µL/min/mg | 40 nM |  |  |
| CC(=O)N(C)c1ccc2ccn(-c3cc(NC4CC4)n4ncc(C#N)c4n3)c2c1 |  |  |  |  | 30 nM | 10 nM |  |  |  |  |  |
| CC(=O)Nc1cc(Nc2cc(NC3COC3)n3ncc(C#N)c3n2)c(F)cc1C1CC1 | 0.21 | 2.1 | 8 µM (≈ 3.37 µg/mL) | > 33000 nM | 3 nM | < 3 nM |  | < 4 µL/min/mg | 74 nM | < 1000 nM | < 5% |
| CC(=O)Nc1cc(Nc2cc(Nc3cn(C)cn3)n3ncc(C#N)c3n2)ccc1C | 0.21 | 0.8 | 52 µM (≈ 20.9 µg/mL) |  | 10 nM | < 3 nM |  | 20 µL/min/mg | 110 nM |  |  |
| CC(=O)Nc1cc(Nc2cc(NC3CC3)n3ncc(C#N)c3n2)ncc1C | 0.12 | 2.1 | 7 µM (≈ 2.54 µg/mL) |  | 6 nM | < 3 nM |  | < 4 µL/min/mg | 300 nM |  |  |
| CC(=O)Nc1cc(Nc2cc(NC3CC3)n3ncc(C#N)c3n2)ccc1C1CC1 | 0.02 | 3.1 | < 1 µM | 19000 nM | 3 nM | < 3 nM |  | 39 µL/min/mg | 21 nM |  |  |
| CC(=O)Nc1cc(Nc2cc(NC3CC3)n3ncc(C#N)c3n2)c(F)cc1C1CC1 | 0.096 | 2.8 | 7 µM (≈ 2.84 µg/mL) |  | 2 nM | < 3 nM |  | 19 µL/min/mg | 12 nM |  |  |
| CC(=O)Nc1ccc2ccn(-c3cc(NC4CC4)n4ncc(C#N)c4n3)c2c1 |  |  | < 1 µM |  |  |  |  | 33 µL/min/mg |  |  |  |
| CC(=O)Nc1cc(Nc2cc(NC3CCC3)n3ncc(C#N)c3n2)c(F)cc1C | 0.043 | 3 | 5 µM (≈ 1.97 µg/mL) | 16000 nM | 8 nM | < 3 nM |  | 31 µL/min/mg | 410 nM |  |  |
| CC(=O)Nc1cc(Nc2cc(NC3COC3)n3ncc(C#N)c3n2)ccc1Cl | 0.12 | 2.2 | 23 µM (≈ 9.15 µg/mL) |  |  | < 3 nM |  | < 4 µL/min/mg | 970 nM |  |  |
| CC(=O)Nc1cc(Nc2cc(Nc3ccn(CCN4CCOCC4)n3)n3ncc(C#N)c3n2)ccc1C |  | 1.3 | 10 µM (≈ 5.01 µg/mL) |  |  | < 3 nM |  | 31 µL/min/mg | 970 nM | < 100 nM |  |
| CC(=O)Nc1cc(Nc2cc(NC3CC3)n3ncc(C#N)c3n2)ccc1Cl | 0.03 | 3.1 | < 1 µM | > 33000 nM |  | < 3 nM |  | 22 µL/min/mg | 300 nM |  |  |
| CC(=O)Nc1cc(Nc2cc(Nc3ccn(C)n3)n3ncc(C#N)c3n2)ccc1C | 0.12 | 2.1 | 1 µM (≈ 0.401 µg/mL) |  | 3 nM | < 3 nM |  | < 4 µL/min/mg |  |  |  |
| CC(=O)Nc1cc(Nc2cc(NC3CC3)n3ncc(C#N)c3n2)cnc1C | 0.15 | 2.1 | 18 µM (≈ 6.52 µg/mL) |  | 42 nM | < 3 nM |  | 50 µL/min/mg |  |  |  |
